# Experimental data published in ChEMBL document CHEMBL3108678, “Isolation and synthesis of pulmonarins A and B, acetylcholinesterase inhibitors from the colonial ascidian Synoicum pulmonaria” (J Nat Prod, 2014).
# The source made the active and inactive calls. The calls are words filed in the database; no cut-off is given here.
# How the values were obtained:
# [1] = test system: Staphylococcus epidermidis; experiment: Antimicrobial activity against Staphylococcus epidermidis ATCC 35984 assessed as inhibition of biofilm formation; assay type: functional, organism-based
# [2] = test system: MRC5; experiment: Cytotoxicity against human MRC5 cells; assay type: cell-based
# [3] = test system: MCF7; experiment: Cytotoxicity against human MCF7 cells; assay type: cell-based
# [4] = test system: HT-29; experiment: Cytotoxicity against human HT-29 cells; assay type: cell-based
# [5] = test system: A2058; experiment: Cytotoxicity against human A2058 cells; assay type: cell-based
# [6] = test system: Pseudomonas aeruginosa; experiment: Antimicrobial activity against Pseudomonas aeruginosa ATCC 27853 at 8 to 500 ug/ml after 24 hrs; assay type: functional, organism-based
# Procedure, shortened: (§1)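 Broth microdilution in Mueller Hinton broth at 37 °C. Samples dissolved in H2O are mixed 1:1 with log-phase bacterial suspension, about 5 × 10⁵ cells per well, and tested at 8 to 500 μg/mL. Growth is followed by optical density. MIC is the lowest concentration giving no OD change after 24 h at 37 °C. Cecropin B (25 μM) serves as positive control.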
# [7] = test system: Escherichia coli; experiment: Antimicrobial activity against Escherichia coli ATCC 25922 at 8 to 500 ug/ml after 24 hrs; assay type: functional, organism-based; procedure, shortened: as §1
# [8] = test system: Staphylococcus aureus; experiment: Antimicrobial activity against Staphylococcus aureus ATCC 9144 at 8 to 500 ug/ml after 24 hrs; assay type: functional, organism-based; procedure, shortened: as §1
# [9] = test system: Corynebacterium glutamicum; experiment: Antimicrobial activity against Corynebacterium glutamicum ATCC 13032 after 24 hrs; assay type: functional; conditions: ATCC 13032, 24 h
# Procedure, shortened: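 Broth microdilution in Mueller Hinton broth at 37 °C. Compounds were dissolved in water and tested from 8 to 500 μg/mL against log-phase bacteria at a start of about 5 × 10⁵ cells per well. Growth was followed by optical density, with cecropin B (25 μM) as positive control. MIC was taken as the lowest concentration giving no change in optical density after 24 h at 37 °C.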
# [10] = target: T1, Acetylcholinesterase (Electrophorus electricus, UniProt O42275); experiment: Noncompetitive inhibition of electric eel AChE using acetylthiocholine chloride as substrate after 5 mins by Dixon plot analysis
# [11] = target: T1, Acetylcholinesterase; experiment: Inhibition of electric eel AChE using acetylthiocholine chloride as substrate after 5 mins by Ellman's method
# T1 sequence (O42275 whole entry): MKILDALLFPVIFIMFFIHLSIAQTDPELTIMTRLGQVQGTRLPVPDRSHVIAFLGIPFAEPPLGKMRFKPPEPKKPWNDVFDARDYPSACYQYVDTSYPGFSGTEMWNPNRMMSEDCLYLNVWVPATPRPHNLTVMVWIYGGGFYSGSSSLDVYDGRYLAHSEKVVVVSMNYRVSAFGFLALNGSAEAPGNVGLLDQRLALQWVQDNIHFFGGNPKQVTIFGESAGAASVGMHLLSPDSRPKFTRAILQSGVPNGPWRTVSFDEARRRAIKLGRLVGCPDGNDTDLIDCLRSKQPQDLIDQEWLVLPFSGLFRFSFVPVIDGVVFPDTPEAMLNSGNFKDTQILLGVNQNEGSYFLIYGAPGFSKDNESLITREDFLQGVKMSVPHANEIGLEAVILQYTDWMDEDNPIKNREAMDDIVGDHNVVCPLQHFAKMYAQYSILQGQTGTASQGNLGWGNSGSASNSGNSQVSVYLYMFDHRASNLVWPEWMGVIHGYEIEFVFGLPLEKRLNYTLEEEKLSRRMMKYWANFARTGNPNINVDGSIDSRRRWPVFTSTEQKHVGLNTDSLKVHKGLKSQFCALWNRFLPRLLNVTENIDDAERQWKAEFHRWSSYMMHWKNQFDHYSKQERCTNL
SMILES,inhibition [1],Activity [2],Activity [3],Activity [4],Activity [5],Activity [6],Activity [7],Activity [8],MIC [9] [µg/mL],Ki [10] [µM],IC50 [11] [µM]
COc1c(Br)cc(C(=O)OCC[N+](C)(C)C)cc1Br.[Cl-],inactive,Non-toxic,Non-toxic,Non-toxic,Non-toxic,inactive,inactive,inactive,500,90,105
COc1c(Br)cc(CC(=O)NCCCCC[N+](C)(C)C)cc1Br.[I-],inactive,Non-toxic,Non-toxic,Non-toxic,Non-toxic,inactive,inactive,inactive,250,20,36
